Test [1] addresses T1, Angiotensin II receptor (AT-1) type-1 (Rattus norvegicus, UniProt P29089+P25095).
T1 sequence (P29089 whole entry): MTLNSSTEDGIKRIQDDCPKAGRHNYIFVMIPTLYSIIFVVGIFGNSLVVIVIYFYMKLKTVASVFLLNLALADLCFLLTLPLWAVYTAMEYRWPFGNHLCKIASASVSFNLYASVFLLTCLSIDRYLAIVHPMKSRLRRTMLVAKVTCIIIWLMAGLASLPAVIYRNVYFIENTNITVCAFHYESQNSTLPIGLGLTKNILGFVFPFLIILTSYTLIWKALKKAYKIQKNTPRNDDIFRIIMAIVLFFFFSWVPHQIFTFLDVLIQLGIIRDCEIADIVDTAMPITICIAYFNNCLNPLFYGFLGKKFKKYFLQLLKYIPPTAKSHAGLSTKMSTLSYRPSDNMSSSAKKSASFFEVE
T1 sequence (P25095 whole entry): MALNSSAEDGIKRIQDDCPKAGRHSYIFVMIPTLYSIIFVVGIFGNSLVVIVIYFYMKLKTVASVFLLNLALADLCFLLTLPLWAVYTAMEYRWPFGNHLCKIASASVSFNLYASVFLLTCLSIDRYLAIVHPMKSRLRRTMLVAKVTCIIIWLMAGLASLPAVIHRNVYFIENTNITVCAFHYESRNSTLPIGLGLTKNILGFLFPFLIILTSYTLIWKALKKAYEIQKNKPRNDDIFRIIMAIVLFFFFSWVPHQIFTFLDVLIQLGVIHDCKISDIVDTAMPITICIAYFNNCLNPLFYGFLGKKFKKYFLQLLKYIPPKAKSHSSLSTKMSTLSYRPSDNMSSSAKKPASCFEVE
Put plainly: In vitro binding affinity to the angiotensin II receptor, type 1 in rat liver. An outline of the steps: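 Buffer: 50 mM NaH2PO4 pH 7.1 with 100 μM bacitracin, 0.2% BSA, 100 mM NaCl, 10 mM MgCl2, 1 mM EGTA. Incubated 1 h at 25 °C, then filtered, and filters counted. IC50 from weighted nonlinear regression to the mass action equation.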

The target in test [2] is T2, Type-1 angiotensin II receptor (Oryctolagus cuniculus, UniProt P34976).
T2 sequence (P34976 whole entry): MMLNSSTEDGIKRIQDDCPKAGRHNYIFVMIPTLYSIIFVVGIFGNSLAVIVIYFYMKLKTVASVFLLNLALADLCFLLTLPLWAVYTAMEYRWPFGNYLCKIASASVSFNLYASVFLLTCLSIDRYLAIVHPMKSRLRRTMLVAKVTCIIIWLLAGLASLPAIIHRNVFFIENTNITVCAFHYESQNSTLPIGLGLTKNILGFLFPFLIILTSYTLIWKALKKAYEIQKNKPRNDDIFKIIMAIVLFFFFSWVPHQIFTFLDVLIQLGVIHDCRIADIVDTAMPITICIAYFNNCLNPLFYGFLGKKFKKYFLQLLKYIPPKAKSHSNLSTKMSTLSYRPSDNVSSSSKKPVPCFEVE
The test is described as follows: Agonist efficacy assessed from contractile responses on rabbit aorta Angiotensin II receptor, type 1; Not Active. In kind it is functional, tissue-based. The method, boiled down: (§1)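 Rabbit thoracic aortic rings held in 20-mL baths of Krebs-bicarbonate at 37 °C, gassed with 5% CO2 in oxygen. Resting tension 4.0 g, 90-min equilibration. Peptides added cumulatively until maximal response. EC50 read graphically from the curves as the concentration giving 50% of maximal contraction.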

The species entered for another test is Oryctolagus cuniculus. Put plainly: Agonist efficacy assessed from contractile responses on rabbit aorta (AT1). In kind it is functional. The method, boiled down:
as §1

*1 amine or outer side, *2 acyl side, *3 side chain or, on linkers, in order; H or OH if unused. Where a SMILES comes first, the peptide text is derived from it. Bridges are numbered along the chain shown (N, C = ends). [ ]: non-standard residue; d: D form. Pro(4R-SH) = O=C([C@@H]1C[C@@H](S[*:3])CN1[*:1])[*:2]; Pro(4S-SH) = O=C([C@@H]1C[C@H](S[*:3])CN1[*:1])[*:2]; hCys = N[C@@H](CCS)C(=O)O; Sar = CNCC(=O)O

As a reminder, the IC50 is the point on the concentration scale where inhibition reaches its midpoint. A lower IC50 goes with inhibition by little substance. A word on the EC50: it is the concentration giving half of the maximal effect. Higher therefore signals a need for much substance. In test [1], `CNCC(=O)N[C@@H](CCCN=C(N)N)C(=O)N1C[C@@H]2C[C@H]1C(=O)N[C@@H](Cc1ccc(O)cc1)C(=O)N[C@H](C(=O)N[C@@H](Cc1c[nH]cn1)C(=O)N1CCC[C@H]1C(=O)N[C@@H](Cc1ccccc1)C(=O)O)CSS2` (H-[Sar]R[Pro(4S-SH)]YCHPF-OH; disulfide 3-5) yielded an IC50 of 4700 nM. The EC50 entry in test [2] is “Not Active”.

With `CNCC(=O)N[C@@H](CCCN=C(N)N)C(=O)N1C[C@H]2C[C@H]1C(=O)N[C@@H](Cc1ccc(O)cc1)C(=O)N[C@H](C(=O)N[C@@H](Cc1c[nH]cn1)C(=O)N1CCC[C@H]1C(=O)N[C@@H](Cc1ccccc1)C(=O)O)CCSS2` (H-[Sar]R[Pro(4R-SH)]Y[hCys]HPF-OH; disulfide 3-5), the EC50 in the test filed under Oryctolagus cuniculus is 700 nM. The compound also came in with an IC50 in test [1] of 29 nM.

These data come from ChEMBL document CHEMBL1126724, “Multiple binding modes for the receptor-bound conformations of cyclic AII agonists” (J Med Chem, 1993).
